RGS4 inh = inhibitors of human RGS4. P49798. B-score at 10 µM. HEK293 M3R/RGS4 inducible, Fluo-4 calcium flux; active compounds read high; triggered by carbachol at its EC20. AID 463165. actives 0.45% (n = 310,000);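 active = B-score, a plate-corrected calcium signal, over three deviations above library mean, with baseline fluorescence within five deviations of library mean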;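 also: RGS4 expression induced by doxycycline in cells with stable M3 receptor; B-score is computed from the integrated fluorescence ratio over baseline after carbachol; higher B-score means a larger calcium signal and so more RGS4 inhibition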
MrgX1 antag = antagonists of human MrgX1 receptor; Q96LB2; actives 1.3% (n = 310,000); MRGX1-HEK293 calcium flux, Fluo-4, BAM8-22 antagonism; active compounds read low; B-score at 10 µM; AID 588676;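 active = calcium-response B-score plate-corrected more than 3 library SD below zero, starting fluorescence within 5 deviations, no agonist response on first addition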;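 also: peak minus trough fluorescence over baseline after final BAM8-22 challenge near maximal dose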
Target sequence (Q96LB2 whole entry, looked up): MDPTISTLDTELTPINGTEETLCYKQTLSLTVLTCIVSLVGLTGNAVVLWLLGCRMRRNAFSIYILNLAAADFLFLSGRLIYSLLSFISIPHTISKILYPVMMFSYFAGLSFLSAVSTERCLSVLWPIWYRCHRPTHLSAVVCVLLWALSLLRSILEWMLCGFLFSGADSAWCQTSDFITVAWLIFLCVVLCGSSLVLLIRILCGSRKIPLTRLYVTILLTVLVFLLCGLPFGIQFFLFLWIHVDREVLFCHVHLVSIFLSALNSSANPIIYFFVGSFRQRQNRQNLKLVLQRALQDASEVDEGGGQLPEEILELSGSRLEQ
PHOSPHO1 block = inhibitors of human PHOSPHO1 phosphatase; recombinant PHOSPHO1, absorbance phosphatase assay; inhibition, % at 13.3 µM; actives 1.1% (n = 290,000); in the data active = inhibition above about 60%
Target sequence (Q8TCT1 whole entry, looked up): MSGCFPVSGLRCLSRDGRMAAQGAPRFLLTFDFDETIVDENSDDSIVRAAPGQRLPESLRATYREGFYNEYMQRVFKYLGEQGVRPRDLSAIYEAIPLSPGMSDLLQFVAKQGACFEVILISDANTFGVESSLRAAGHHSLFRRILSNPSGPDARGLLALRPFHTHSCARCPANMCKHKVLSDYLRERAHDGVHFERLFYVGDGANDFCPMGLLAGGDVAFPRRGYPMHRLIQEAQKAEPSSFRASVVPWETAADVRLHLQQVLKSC
RGS4 act = RGS4 potentiation or activation | HEK293 M3R/inducible RGS4, carbachol calcium flux Fluo4; active compounds read low | B-score at 10 µM | actives 0.92% (n = 310,000) | AID 463111;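 active = B-score of the integrated calcium signal more than 4 SD below the library mean, with starting fluorescence not abnormally high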;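 also: negative B-score means reduced calcium response which marks RGS4 activation or potentiation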
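test system = HEK293 cells with stable M3R and inducible RGS4 | schedule = recording 10 s baseline at 1 Hz, 100 s post-agonist | technique = Fluo4-AM (2 µM) calcium-flux fluorescence, kinetic read | measure = Agonist-evoked peak-minus-minimum fluorescence over baseline, integrated ratio, B score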
MrgX1 PAM = allosterically activates human MrgX1 receptor signaling. B-score at 10 µM. Q96LB2. MrgX1-HEK293, Fluo-4 calcium flux, FDSS; active compounds read high. actives 0.63% (n = 310,000);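 active = plate-corrected calcium response at least 3 library SD above typical, normal starting fluorescence, not activating the receptor alone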;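 also: compound read alongside a low EC10 to EC30 dose of BAM8-22 agonist; peak minus trough fluorescence over baseline measured at the second addition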
MrgX1 agonist = activates human MrgX1 receptor signaling; Q96LB2; MrgX1-HEK293 cells, Fluo-4 calcium fluorescence, agonist mode; active compounds read high; B-score at 10 µM; actives 0.44% (n = 310,000);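 active = calcium response B-score plate-corrected fluorescence ratio at least 3 library SD, with starting fluorescence B-score inside 5 SD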
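System: HEK293 cells stably expressing human MrgX1 receptor; Dosing: test compound in the initial addition of three; Schedule: overnight plating, then 30 min 37 °C plus 30 min room-temperature dye loading; Detection: kinetic calcium dye fluorescence, Fluo-4 NW; Controls: per-plate positive and negative controls for Z′ factor.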
An asterisk follows results filed as active; i = inactive; x = not tested or not shown. Compounds with a hit are over-represented: about 4.5% of the library has one in this group of screens.

SMILES | RGS4 inh | MrgX1 antag | PHOSPHO1 block | RGS4 act | MrgX1 PAM | MrgX1 agonist
CC(C)CNC(=O)C(=O)Nc1ccc2c(c1)N(S(=O)(=O)c1cccs1)CCC2 | i | i | x | i | i | i
CN1CCN(C(=O)C2=C[C@H](c3ccc4c(c3)OCO4)C[C@H](OCCCCO)O2)CC1 | i | i | x | i | i | i
C=CCOc1ccc(/C=C2/C(=N)N3N=C(CC(=O)N4CCCC4)SC3=NC2=O)cc1OC | i | i | 4 | i | i | i
COC(=O)c1cccc(Cn2nc(C)c([N+](=O)[O-])c2C)c1 | i | -6.6* | 11 | i | i | i
C=CCN1C(=O)c2cccc3c(N4CCCCC4)ccc(c23)C1=O | i | i | -10 | i | i | i
CC(=O)Nc1ccc(/C=C2\Sc3ccccc3C2=O)cc1 | i | i | 33 | i | i | i
Cc1ccc2cc(CN(CCc3ccccc3)C(=S)NCCCN(C)C)c(=O)[nH]c2c1 | i | i | -18 | i | 6.6* | i
CCCOc1ccc(S(=O)(=O)n2cc(F)c(=O)[nH]c2=O)cc1 | i | i | -8 | i | 7.9* | i
Cc1cc(/C=N/n2c(COc3ccccc3C)nc3ccccc3c2=O)c(O)c([N+](=O)[O-])c1 | i | -6.5* | 18 | i | i | i
Cc1cc(N2CCCC2)ccc1/C=C1\NC(=S)N(C)C1=O | i | i | -119 | i | i | 44*
COc1ccc(C2C(C(C)=O)=C(C)N=c3s/c(=C\c4ccco4)c(=O)n32)c(OC)c1 (stereo not drawn) | i | i | 94* | i | i | i
COc1ccc(C(=O)Nc2nnc(-c3ccco3)s2)cc1 | i | i | 73* | i | i | i
CC(=O)c1ccc(Nc2ccc(-c3ccccc3F)nn2)cc1 | i | i | 12 | i | i | i
CC1(C)CC(=O)C(=Cc2cn(CCC#N)nc2-c2ccc(Cl)cc2)C(=O)C1 | i | i | -13 | i | i | i
CCOC(=O)c1c(N)sc2c(OCC)c(Br)ccc12 | i | i | -20 | i | i | i
COc1cc(CNc2ccccc2SC)ccc1O | i | i | 72* | i | i | i
Brc1ccc(N=Nc2ccc3ccccc3n2)cc1 | i | i | 8 | i | i | i
COc1ccc(-c2c(C(F)(F)F)nn(C)c2NC(=O)CSCC(=O)O)cc1 | i | i | 32 | i | i | i
Cc1nnc(SCc2cccc([N+](=O)[O-])c2)s1 | i | i | -25 | -7.1* | i | i
CCC(C)[C@H]1COCCS(=O)(=O)N1Cc1ccccc1 (stereo partly drawn) | i | i | 4 | i | i | i
Cc1ccc(C)c(C(=O)COC(=O)CCCC(=O)Nc2cc(C(F)(F)F)ccc2Cl)c1 | i | -7* | 4 | i | i | i
COCCNC(=O)c1cccc(OC2CCN(C(C)COc3ccccc3)CC2)c1 (stereo not drawn) | i | i | 18 | i | i | 32*
CC(C)c1ccc2nc3sc(C(=O)N4CCc5ccccc5C4)c(N)c3cc2c1 | i | -5.8* | -16 | i | i | i
CCOc1ccc(NCc2nnc(SCC(=O)Nc3cc(C)on3)n2-c2ccccc2OC)cc1 | i | i | -23 | i | i | i
CCCCN=c1scc(-c2ccc3c(c2)NC(=O)CO3)n1N=C1CCCC1 | i | i | 56 | i | i | 32*
SMILES | RGS4 inh | MrgX1 antag | PHOSPHO1 block | RGS4 act | MrgX1 PAM | MrgX1 agonist
COC(=O)CCCC1=CC2=C(c3ccccc3)C(=O)C(C)(OC(=O)C3CCCC3)C(=O)C2=CN1C1CC1 (stereo not drawn) | i | i | 26 | i | i | i
Cc1cc(-c2ccccc2)nc2oc(C(=O)NN)c(N)c12 | i | i | -3 | i | i | i
O=C(Nc1nnc(SCC(=O)N2CCOCC2)s1)c1ccccc1Cl | i | i | 66* | i | i | i
COCC(C)NC(=O)CSc1nc2ccccc2n1CCc1ccccc1 (stereo not drawn) | i | i | 6 | i | i | 28*
Cc1cc(C)nc(/N=C(\N)Nc2ccc([N+](=O)[O-])cc2)n1 | i | i | -12 | i | i | i
CCOC(=O)c1ccc(CNCc2ccc(Br)cc2)cc1 | i | i | -5 | i | i | i
Cn1c(=O)[nH]c(=O)c2c1nc(SCC(O)CCl)n2Cc1ccccc1 (stereo not drawn) | i | i | 9 | i | i | i
CCc1ccc(-c2cc(C(=O)N3N=C(C(F)F)CC3(O)C(F)F)c3ccccc3n2)cc1 (stereo not drawn) | i | i | 9 | -7.2* | i | i
Cc1ccc(C2=NN(CCC(=O)NCc3ccc4c(c3)OCO4)C(=O)CC2)cc1 | i | i | -4 | i | i | i
COc1ccc(NC(=O)c2nc[nH]c2C(=O)N(C)Cc2ccccc2)cc1 | i | i | 16 | i | i | i
CC(C)C(=O)N(c1ccc2oc(=O)sc2c1)S(=O)(=O)c1ccccc1 | i | i | 92* | i | i | i
COc1c(CC=C(C)C)cc(C2CC(=O)c3c(O)cc(O)cc3O2)cc1CC=C(C)C (stereo not drawn) | i | i | 27 | -8.3* | i | i
CCCn1c(NC(=O)CN2C(=O)NC3(CCCCC3)C2=O)nc2ccccc21 | i | i | x | i | i | i
COC(=O)/C=C/c1ccc(OC(=O)c2ccncc2)cc1 | i | i | 25 | i | i | i
Cc1cccc(C)c1NC1=NC(=S)N(c2ccccc2)C12CCOC(C)(C)C2 (stereo not drawn) | i | i | 7 | i | i | i
O=C(c1ccc(Cl)cc1)c1oc2ccccc2c1CS(=O)c1ccc(Cl)cc1 (stereo not drawn) | i | i | 107* | i | i | i
Cc1ccc(F)c(Oc2cc(NN3CCCCC3)c([N+](=O)[O-])cc2[N+](=O)[O-])c1 | i | i | -7 | -7.4* | i | i
O=C(N/N=C/c1c[nH]c2ccc(Br)cc12)c1ccn(Cc2ccc(Cl)cc2)n1 | i | i | 62* | i | i | i
CC(C)C[C@H](NC(=O)N1CCn2c1nc1ccccc12)C(=O)NCc1ccccc1 | i | i | 24 | i | i | i
CNc1ccccc(-c2ccc3ccccc3n2)c1=O | i | i | -32 | i | i | i
